A3G deaminase = blocks human APOBEC3G single-stranded DNA deamination. Q9HC16. recombinant A3G, ssDNA deamination FAM/TAMRA fluorescence. inhibition, % at 20 µM. 0.28% of 330,000 active. AID 493012;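 active = inhibition of at least 40% at 20 µM, with no more than 30% in the related APOBEC3A deaminase screen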;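 also: plate controls were DMSO wells with A3G for no effect and wells lacking A3G enzyme for full effect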
APOBEC3A inh = human APOBEC3A DNA deaminase inhibition; recombinant A3A, FAM/TAMRA ssDNA deamination fluorescence; 0.41% of 330,000 active; inhibition, % at 20 µM; AID 493011;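 active = at least 40% inhibition at 20 µM here, with at most 30% in a related deaminase screen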;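 also: plate controls were A3A with DMSO for no effect and wells lacking A3A enzyme for full effect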
GASC-1 inh = human JMJD2C demethylase inhibition; GST-JMJD2C(1-420) H3K9me3 demethylation, DELFIA europium; inhibition, % at 2.35 µM; 0.069% of 330,000 active; Q9H3R0; AID 2099;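 active = more than half of a compound's replicate wells show inhibition beyond 50%, single wells judged on their own value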;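 also: signal counts dimethyl H3K9 product captured on neutravidin plate; 0% = median of DMSO wells and 100% = 0.3 times that DMSO median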
Target sequence (Q9H3R0 1-420 limits assumed): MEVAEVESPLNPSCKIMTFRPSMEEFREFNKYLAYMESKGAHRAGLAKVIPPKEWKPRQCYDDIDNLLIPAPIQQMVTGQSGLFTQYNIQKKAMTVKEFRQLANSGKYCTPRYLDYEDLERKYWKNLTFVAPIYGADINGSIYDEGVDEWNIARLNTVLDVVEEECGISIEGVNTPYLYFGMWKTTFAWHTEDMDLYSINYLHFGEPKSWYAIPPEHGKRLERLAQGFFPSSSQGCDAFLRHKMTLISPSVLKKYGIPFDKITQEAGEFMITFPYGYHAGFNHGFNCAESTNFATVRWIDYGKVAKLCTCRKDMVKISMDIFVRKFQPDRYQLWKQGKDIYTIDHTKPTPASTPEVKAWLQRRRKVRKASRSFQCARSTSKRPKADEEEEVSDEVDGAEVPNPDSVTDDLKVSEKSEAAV
UCH37 inh = human UCH37 deubiquitinating enzyme inhibition; inhibition, % (test concentration not listed); purified proteasome/UCH37, Ub-AMC cleavage fluorescence; Q9Y5K5; 0.33% of 330,000 active;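 active = mean inhibition over replicate wells above about 20%, limit read from the data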;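 also: 0% = compound-free wells with enzyme and 100% = wells lacking proteasome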
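Reagent: Ub-AMC substrate; assay system: Proteasome-associated human UCH37 deubiquitinase; controls: no-proteasome and no-compound wells; read-out: % inhibition of Ub-AMC cleavage fluorescence; timing: 30 min preincubation with enzyme, 25 min cleavage at room temperature; signal: AMC fluorescence from Ub-AMC cleavage, excitation 355 nm, emission 460 nm; buffer or medium: Tris-HCl pH 7.4 plus ovalbumin, ATP-MgCl2, DTT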
A3A conf = confirmation of human APOBEC3A DNA deaminase inhibitors; shares compounds with APOBEC3A inh; recombinant A3A, ssDNA deaminase UDG fluorescence assay; inhibition, % at 20 µM; 63% of 1,400 active; AID 493151;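 active = inhibition reaching a set limit, 80% of the first screen's cutoff, at 20 µM in any replicate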;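 also: plate controls were DMSO wells with A3A for no effect and wells lacking A3A enzyme for full effect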
UDG ctr A3A = counter-screen for APOBEC3A inhibitors: UDG; inhibition, % at 20 µM; AID 504714; UDG counterscreen, FAM/TAMRA uracil oligo fluorescence; 1,000 tested, under 10 active; shares compounds with APOBEC3A inh; call rule not given here
Starred values were filed as active, the others as inactive; / = no result shown. Rows were chosen to be rich in hits. Some 0.97% of all compounds tested hit in one or more screens of this group.

SMILES	A3G deaminase	APOBEC3A inh	GASC-1 inh	UCH37 inh	A3A conf	UDG ctr A3A
COc1ccc2c(c1)[C@@H]1[C@H](CO2)[C@H](c2ccccc2)[C@]2(C)C(=O)NCC(=O)N12	-5	-4	4	-1	/	/
C[n+]1ccc(/C=C/c2c[nH]c3ccc(F)cc23)cc1	12	49*	-4	17	45*	/
COc1cccc(OC)c1C(=O)Nc1cccc2c1CCCC2	-1	55*	106	0	-3	1
Cc1c(Cc2ccc3c(c2)OCO3)sc(NC(=O)c2cccc3ccccc23)c1C(N)=O	13	-1	17	-7	/	/
COc1ccc(-c2nnc(SCC(=O)NC(=O)Cc3ccccc3)n2C)cc1	10	43*	1	-4	21	/
CCN(CC)CCNC(=O)c1ccc(NC(=O)C2CCN(c3ncnc4sc(C)c(C)c34)CC2)cc1	16	44*	-3	3	57*	/
O=C(CSCc1ccccc1Br)NN=Cc1ccccc1C(=O)O	/	/	/	0	/	/
O=C(NN=Cc1cc2ccccc2nc1Cl)c1ccncc1	/	/	/	-43	/	/
COc1ccc(C=NNc2nc(C(=O)O)cs2)cc1	/	/	/	7	/	/
C(=NNc1nc2ccccc2[nH]1)c1cccs1	/	/	/	6	/	/
Cc1nc2ccccc2c(=O)n1N=Cc1ccc2ccccc2c1O	/	/	/	4	/	/
C=CCn1nnnc1SCC(=O)Nc1cccc(C(F)(F)F)c1	23	70*	25	2	81*	-3
CCc1ccc(/C=C/c2c[nH]c3ccccc23)[n+](CC)c1	20	65*	1	10	69*	0
CCOc1ccc(N(CC(=O)Nc2ccccc2)S(C)(=O)=O)cc1	9	43*	5	-2	64*	-4
COc1cc(/C=C(/C#N)C(=O)NCCCc2ccccc2)ccc1OCC(=O)O	11	40*	-9	4	67*	1
CC(=NNc1cc(-c2ccccc2)nc(-c2ccc(Br)cc2)n1)c1cccc(N)c1	/	/	/	-28	/	/
COC(=O)C1=C(C)N(Cc2ccccc2)C(=O)N[C@H]1c1ccccc1	-12	-7	2	-1	/	/
COc1ccccc1NS(=O)(=O)c1ccc(NN=Cc2ccccc2OCC(=O)O)c([N+](=O)[O-])c1	/	/	/	14	/	/
CC1(C)CC(N2CCCC2)=CC(=[N+]2CCCC2)C1	22	66*	3	6	72*	2
COc1ccc(S(=O)(=O)/N=C2/NC(=O)/C(=C\c3cc(OC)c(OC)cc3[N+](=O)[O-])S2)cc1	-4	-1	-12	9	/	/
Cc1ccc(C(NC(=O)C(C)C)c2cc([N+](=O)[O-])c3cccnc3c2O)cc1 (stereo not given)	7	-5	4	6	/	/
CC1(C)Cc2ccccc2C(C(=NO)C(N)=O)=N1	/	/	/	4	/	/
CCOc1ccc(NC(=O)CC2C(=O)N(c3ccccc3)C(=O)N2CCc2cccs2)cc1 (stereo not given)	-6	72*	2	5	-51	-2
Cc1nc2ccccc2n1-c1ccccc1	0	2	4	4	/	/
CC(C)Oc1ccc(S(=O)(=O)N2CCOCC2)cc1NC(=O)CC1CCCC1	-2	-1	8	-1	/	/
SMILES	A3G deaminase	APOBEC3A inh	GASC-1 inh	UCH37 inh	A3A conf	UDG ctr A3A
CC(C)NC(=O)C(C)N1CCN(S(=O)(=O)c2ccc3ccccc3c2)CC1 (stereo not given)	15	57*	3	2	59*	-1
CCOc1cc(N2CCOCC2)c(OCC)cc1NS(=O)(=O)c1ccc(Cl)s1	9	60*	-16	2	21	/
O=C(Nc1nc2c(s1)CCCC2)C1CCCN1C(=O)c1cccs1 (stereo not given)	20	54*	-6	1	46*	-1
Cc1cc(C)n(N=Cc2ccco2)c(=O)c1C#N	/	/	/	10	/	/
CC(C)C(NC(=O)COc1ccc2ccccc2c1)C(=O)N/N=C/C=C/c1ccccc1 (stereo not given)	16	41*	-3	/	63*	3
Cc1ccc(OCc2nnc(SCC(=O)O)n2N)cc1	1	4	11	4	/	/
O=[N+]([O-])c1ccc(S(=O)(=O)NCC(c2ccco2)N2CCc3ccccc3C2)cc1 (stereo not given)	-7	77*	-12	2	-2	-3
O=C(Cc1ccccc1)NN=Cc1ccc[nH]1	/	/	/	5	/	/
CC(/C=C/c1ccccc1)=NNC(=S)NC(C)C	/	/	/	4	/	/
CC(=O)Nc1cccc(C(=O)OCC(=O)Nc2c(C)nn(-c3ccccc3)c2C)c1	1	52*	2	-2	2	/

Screening results deposited in PubChem BioAssay by several laboratories.
